ChEMBL document CHEMBL3098111, “Discovery of 2,5-diarylnicotinamides as selective orexin-2 receptor antagonists (2-SORAs)” (Bioorg Med Chem Lett, 2013)
Calls of active or inactive are those of the source. The calls are words filed in the database; no cut-off is given here.

Experiments:
Homo sapiens [1] = organism: Homo sapiens; test: Inhibition of human nicotinic acetylcholine receptor at 10 uM relative to control
[2] = target: Oxytocin receptor (Homo sapiens) (UniProt P30559); test: Inhibition of human oxytocin receptor at 10 uM relative to control
[3] = target: Adrenergic receptor alpha-1 (Rattus norvegicus) (UniProt P15823+P23944+P43140); test: Inhibition of rat alpha1 adrenergic receptor at 10 uM relative to control
[4] = target: Polyunsaturated fatty acid 5-lipoxygenase (Homo sapiens) (UniProt P09917); test: Inhibition of human 5-lipoxygenase at 10 uM relative to control
[5] = target: 5-hydroxytryptamine receptor 2B (Homo sapiens, UniProt P41595); test: Inhibition of human 5-HT2B receptor at 1 uM relative to control
[6] = target: Neprilysin (Homo sapiens) (UniProt P08473); test: Inhibition of human neutral endopeptidase at 10 uM relative to control
[7] = target: Glutamate NMDA receptor (Rattus norvegicus) (UniProt P35439+Q00959+Q00960+Q00961+Q62645+Q8VHN2+Q9R1M7); test: Inhibition of rat NMDA receptor agonist binding site at 10 uM relative to control; format: protein-complex assay
[8] = target: GABA-A receptor; alpha-1/beta-3/gamma-2 (Homo sapiens) (UniProt P14867+P18507+P28472); test: Inhibition of human GABA alpha1beta3gamma2 receptor at 10 uM relative to control; format: protein-complex assay
Bos taurus = organism: Bos taurus; test: Inhibition of bovine PKA at 100 uM relative to control
[9] = target: Prostaglandin E2 receptor EP4 subtype (Homo sapiens) (UniProt P35408); test: Inhibition of human prostanoid EP4 receptor at 10 uM relative to control
Rattus norvegicus [10] = organism: Rattus norvegicus; test: Inhibition of rat AMPA receptor at 10 uM relative to control
[11] = target: 5-hydroxytryptamine receptor 6 (Homo sapiens) (UniProt P50406); test: Inhibition of human 5-HT6 receptor at 10 uM relative to control
[12] = target: Pro-epidermal growth factor (Homo sapiens) (UniProt P01133); test: Inhibition of human EGF at 10 uM relative to control
[13] = target: Proto-oncogene tyrosine-protein kinase Src (Homo sapiens) (UniProt P12931); test: Inhibition of human SRC at 10 uM relative to control
Rattus norvegicus [14] = test: Antiinsomnic activity in rat EEG model assessed as decrease in light sleep time at 15 mg/kg, po; format: functional, organism-based; parameters: dose 15 mg/kg
Summary of the method: (§1)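 Rats with EEG telemetry given 15 mg/kg orally during their active period, vehicle 20% Vitamin E TPGS in water. Sleep architecture (active wake, light sleep, delta and REM sleep) scored from EEG.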

[15] = target: Cannabinoid receptor 1 (Homo sapiens) (UniProt P21554); test: Inhibition of human CB1 receptor at 10 uM relative to control
[16] = target: Prostaglandin E2 receptor EP3 subtype (Homo sapiens) (UniProt P43115); test: Inhibition of human prostanoid EP3 receptor at 10 uM relative to control
Rattus norvegicus [17] = test: Antiinsomnic activity in rat EEG model assessed as increase in delta sleep time at 15 mg/kg, po; format: functional, organism-based; parameters: dose 15 mg/kg; summary of the method: as §1
[18] = target: Alpha-2A adrenergic receptor (Homo sapiens) (UniProt P08913); test: Inhibition of human alpha2A adrenergic receptor at 10 uM relative to control
[19] = target: Prostacyclin receptor (Homo sapiens) (UniProt P43119); test: Inhibition of human prostanoid IP receptor at 10 uM relative to control
Caspase-1 (Homo sapiens) = Caspase-1 (Homo sapiens) (UniProt P29466); test: Inhibition of human caspase 1 at 10 uM relative to control
[20] = target: T1, 5-hydroxytryptamine receptor 1A (Homo sapiens) (UniProt P08908); test: Inhibition of human 5-HT1A receptor at 1 uM relative to control
T1 sequence (whole entry): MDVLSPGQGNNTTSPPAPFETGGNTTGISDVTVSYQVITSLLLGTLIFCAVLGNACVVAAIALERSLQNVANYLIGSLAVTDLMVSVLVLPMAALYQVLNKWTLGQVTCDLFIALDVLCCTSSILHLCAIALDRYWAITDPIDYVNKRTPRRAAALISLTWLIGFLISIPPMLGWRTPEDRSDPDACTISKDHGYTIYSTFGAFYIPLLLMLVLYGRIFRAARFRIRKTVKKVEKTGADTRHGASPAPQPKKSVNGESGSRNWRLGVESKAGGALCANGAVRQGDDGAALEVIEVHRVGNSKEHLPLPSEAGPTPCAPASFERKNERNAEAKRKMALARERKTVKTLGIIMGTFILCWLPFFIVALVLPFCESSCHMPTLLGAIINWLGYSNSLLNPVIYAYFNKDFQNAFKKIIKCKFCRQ

[21] = target: Somatostatin receptor type 2 (Homo sapiens) (UniProt P30874); test: Inhibition of human SST2 receptor at 10 uM relative to control
[22] = target: Substance-K receptor (Homo sapiens) (UniProt P21452); test: Inhibition of human NK2 receptor at 10 uM relative to control
Rattus norvegicus [23] = organism: Rattus norvegicus; test: Inhibition of rat ATP-sensitive potassium channel at 10 uM relative to control
[24] = target: Galanin receptor type 1 (Homo sapiens) (UniProt P47211); test: Inhibition of human GAL1 receptor at 10 uM relative to control
Rattus norvegicus [25] = organism: Rattus norvegicus; test: Inhibition of rat bombesin receptor at 10 uM relative to control
[26] = target: Cholecystokinin receptor type A (Homo sapiens) (UniProt P32238); test: Inhibition of human CCKA receptor at 10 uM relative to control
[27] = target: D(4) dopamine receptor (Homo sapiens) (UniProt P21917); test: Inhibition of human dopamine D4.4 receptor at 10 uM relative to control
[28] = target: Type-1 angiotensin II receptor (Homo sapiens) (UniProt P30556); test: Inhibition of human angiotensin AT1 receptor at 10 uM relative to control
D(3) dopamine receptor = D(3) dopamine receptor (Homo sapiens, UniProt P35462); test: Inhibition of human dopamine D3 receptor at 10 nM relative to control
Cavia porcellus = organism: Cavia porcellus; test: Inhibition of guinea pig adenosine transporter at 1 uM relative to control
[29] = target: Vascular endothelial growth factor receptor 1 (Homo sapiens) (UniProt P17948); test: Inhibition of human FLT1 at 10 uM relative to control
[30] = target: Neuropeptide Y receptor type 2 (Homo sapiens) (UniProt P49146); test: Inhibition of human neuropeptide YY2 receptor at 10 uM relative to control
[31] = target: Muscarinic acetylcholine receptor M3 (Homo sapiens) (UniProt P20309); test: Inhibition of human muscarinic M3 receptor at 10 uM relative to control
[32] = target: Somatostatin receptor type 4 (Homo sapiens) (UniProt P31391); test: Inhibition of human SST4 receptor at 10 uM relative to control
Homo sapiens [33] = organism: Homo sapiens; test: Selectivity ratio of Ki for human orexin-1 receptor to Ki for human orexin-2 receptor
Summary of the method: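 Radioligand binding: a high-affinity radioligand was bound to membranes from human cells overexpressing OX1R or OX2R, and inhibition of that binding was measured and expressed as Ki. The ratio is the OX1R Ki divided by the OX2R Ki.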

Neprilysin (Homo sapiens), sequence (P08473 whole entry): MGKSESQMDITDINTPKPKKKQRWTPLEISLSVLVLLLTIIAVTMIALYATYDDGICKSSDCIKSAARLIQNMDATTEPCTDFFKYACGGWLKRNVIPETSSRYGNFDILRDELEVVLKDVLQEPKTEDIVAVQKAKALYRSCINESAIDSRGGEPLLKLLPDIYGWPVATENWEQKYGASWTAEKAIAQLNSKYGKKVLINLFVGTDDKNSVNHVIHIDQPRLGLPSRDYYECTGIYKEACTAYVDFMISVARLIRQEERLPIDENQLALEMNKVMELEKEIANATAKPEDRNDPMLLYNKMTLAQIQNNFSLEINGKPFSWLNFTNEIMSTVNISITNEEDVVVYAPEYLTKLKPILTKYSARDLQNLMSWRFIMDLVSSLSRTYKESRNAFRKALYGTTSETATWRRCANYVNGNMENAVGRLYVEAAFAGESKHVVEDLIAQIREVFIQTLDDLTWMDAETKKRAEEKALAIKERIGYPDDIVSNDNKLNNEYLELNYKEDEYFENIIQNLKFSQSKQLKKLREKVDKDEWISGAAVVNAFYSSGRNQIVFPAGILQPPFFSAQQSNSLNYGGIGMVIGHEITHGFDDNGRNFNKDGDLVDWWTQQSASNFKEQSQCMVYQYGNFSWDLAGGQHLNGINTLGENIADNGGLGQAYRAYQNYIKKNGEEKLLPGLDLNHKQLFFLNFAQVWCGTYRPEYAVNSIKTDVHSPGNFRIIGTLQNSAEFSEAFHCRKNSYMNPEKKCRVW
Cholecystokinin receptor type A (Homo sapiens), sequence (P32238 whole entry): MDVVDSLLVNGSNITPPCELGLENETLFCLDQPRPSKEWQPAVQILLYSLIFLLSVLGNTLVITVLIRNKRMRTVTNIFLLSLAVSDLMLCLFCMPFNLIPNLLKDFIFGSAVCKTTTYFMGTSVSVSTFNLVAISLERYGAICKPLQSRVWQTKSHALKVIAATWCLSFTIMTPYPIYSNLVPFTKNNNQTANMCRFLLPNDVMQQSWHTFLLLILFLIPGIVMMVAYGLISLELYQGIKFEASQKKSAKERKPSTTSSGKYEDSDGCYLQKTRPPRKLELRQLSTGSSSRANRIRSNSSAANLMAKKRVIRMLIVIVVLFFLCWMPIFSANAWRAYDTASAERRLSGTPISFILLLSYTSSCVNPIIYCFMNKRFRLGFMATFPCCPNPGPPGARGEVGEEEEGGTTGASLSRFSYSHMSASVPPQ
Pro-epidermal growth factor (Homo sapiens), sequence (P01133 whole entry): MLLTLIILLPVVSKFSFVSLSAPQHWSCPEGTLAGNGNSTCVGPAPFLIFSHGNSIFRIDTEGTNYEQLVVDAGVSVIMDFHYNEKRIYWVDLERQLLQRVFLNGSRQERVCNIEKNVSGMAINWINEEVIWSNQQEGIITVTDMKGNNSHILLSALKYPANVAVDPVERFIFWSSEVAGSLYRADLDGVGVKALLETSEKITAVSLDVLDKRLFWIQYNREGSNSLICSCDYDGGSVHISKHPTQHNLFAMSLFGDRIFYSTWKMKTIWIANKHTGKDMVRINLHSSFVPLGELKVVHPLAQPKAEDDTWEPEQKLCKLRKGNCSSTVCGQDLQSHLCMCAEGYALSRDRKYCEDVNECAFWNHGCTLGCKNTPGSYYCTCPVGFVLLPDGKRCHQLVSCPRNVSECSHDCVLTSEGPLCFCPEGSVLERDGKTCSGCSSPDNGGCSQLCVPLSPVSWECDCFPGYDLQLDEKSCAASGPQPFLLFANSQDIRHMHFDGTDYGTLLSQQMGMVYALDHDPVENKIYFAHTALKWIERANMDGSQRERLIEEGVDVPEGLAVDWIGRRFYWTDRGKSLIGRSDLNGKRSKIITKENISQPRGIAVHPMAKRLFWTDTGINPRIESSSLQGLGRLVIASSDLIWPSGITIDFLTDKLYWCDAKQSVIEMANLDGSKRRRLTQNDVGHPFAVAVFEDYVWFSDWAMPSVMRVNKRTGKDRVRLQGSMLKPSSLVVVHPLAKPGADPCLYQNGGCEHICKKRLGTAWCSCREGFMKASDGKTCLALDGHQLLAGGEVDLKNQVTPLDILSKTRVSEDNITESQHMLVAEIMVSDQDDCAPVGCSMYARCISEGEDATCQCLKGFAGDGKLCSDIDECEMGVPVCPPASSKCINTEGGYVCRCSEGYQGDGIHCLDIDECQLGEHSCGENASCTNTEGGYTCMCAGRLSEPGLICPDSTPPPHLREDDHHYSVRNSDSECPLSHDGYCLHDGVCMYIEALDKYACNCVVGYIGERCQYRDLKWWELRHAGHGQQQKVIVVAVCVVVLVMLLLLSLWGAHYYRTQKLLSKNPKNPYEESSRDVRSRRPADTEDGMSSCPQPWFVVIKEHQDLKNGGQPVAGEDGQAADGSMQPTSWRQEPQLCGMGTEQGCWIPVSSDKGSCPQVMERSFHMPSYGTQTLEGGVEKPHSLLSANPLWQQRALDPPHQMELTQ
Oxytocin receptor (Homo sapiens), sequence (P30559 whole entry): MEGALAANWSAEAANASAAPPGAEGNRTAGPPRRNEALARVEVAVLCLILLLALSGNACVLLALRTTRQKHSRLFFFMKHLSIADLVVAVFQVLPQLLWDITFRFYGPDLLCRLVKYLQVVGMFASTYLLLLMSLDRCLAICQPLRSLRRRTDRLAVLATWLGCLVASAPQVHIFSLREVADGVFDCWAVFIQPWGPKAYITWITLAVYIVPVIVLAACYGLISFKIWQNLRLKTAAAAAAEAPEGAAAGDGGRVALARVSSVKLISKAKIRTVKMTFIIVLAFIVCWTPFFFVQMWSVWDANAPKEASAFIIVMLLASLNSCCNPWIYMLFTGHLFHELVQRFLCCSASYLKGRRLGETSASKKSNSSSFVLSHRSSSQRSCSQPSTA
Type-1 angiotensin II receptor (Homo sapiens), sequence (P30556 whole entry): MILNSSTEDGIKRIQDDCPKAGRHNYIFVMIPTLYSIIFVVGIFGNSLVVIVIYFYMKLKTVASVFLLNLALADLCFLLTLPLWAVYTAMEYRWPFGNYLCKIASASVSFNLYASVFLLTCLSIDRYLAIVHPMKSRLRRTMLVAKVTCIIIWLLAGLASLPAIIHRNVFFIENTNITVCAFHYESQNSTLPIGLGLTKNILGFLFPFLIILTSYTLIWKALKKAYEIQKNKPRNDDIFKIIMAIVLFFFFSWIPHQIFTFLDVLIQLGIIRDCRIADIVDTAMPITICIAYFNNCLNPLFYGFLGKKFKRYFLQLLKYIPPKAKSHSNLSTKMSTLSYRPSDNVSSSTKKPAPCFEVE
Neuropeptide Y receptor type 2 (Homo sapiens), sequence (P49146 whole entry): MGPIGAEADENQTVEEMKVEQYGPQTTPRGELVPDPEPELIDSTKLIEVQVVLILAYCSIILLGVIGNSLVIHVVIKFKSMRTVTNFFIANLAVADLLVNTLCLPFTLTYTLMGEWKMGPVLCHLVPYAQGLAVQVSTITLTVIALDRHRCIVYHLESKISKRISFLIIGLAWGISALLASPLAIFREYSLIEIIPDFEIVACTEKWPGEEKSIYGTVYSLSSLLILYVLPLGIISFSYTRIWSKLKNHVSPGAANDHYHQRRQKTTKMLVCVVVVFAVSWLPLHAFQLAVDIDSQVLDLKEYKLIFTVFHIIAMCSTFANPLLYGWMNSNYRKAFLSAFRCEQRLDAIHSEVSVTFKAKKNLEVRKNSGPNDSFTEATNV
Alpha-2A adrenergic receptor (Homo sapiens), sequence (P08913 whole entry): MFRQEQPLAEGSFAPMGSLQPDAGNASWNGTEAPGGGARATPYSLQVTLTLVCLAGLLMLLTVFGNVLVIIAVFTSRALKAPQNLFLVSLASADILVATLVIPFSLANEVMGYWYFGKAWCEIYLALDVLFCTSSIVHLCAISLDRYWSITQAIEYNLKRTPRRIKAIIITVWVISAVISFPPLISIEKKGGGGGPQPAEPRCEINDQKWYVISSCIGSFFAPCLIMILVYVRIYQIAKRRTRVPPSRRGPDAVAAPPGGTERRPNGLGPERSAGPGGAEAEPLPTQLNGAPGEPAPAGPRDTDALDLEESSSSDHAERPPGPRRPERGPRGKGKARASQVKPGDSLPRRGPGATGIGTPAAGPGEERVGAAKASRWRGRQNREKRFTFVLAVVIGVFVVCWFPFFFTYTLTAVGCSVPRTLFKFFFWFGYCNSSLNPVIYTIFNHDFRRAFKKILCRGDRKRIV
Muscarinic acetylcholine receptor M3 (Homo sapiens), sequence (P20309 whole entry, looked up): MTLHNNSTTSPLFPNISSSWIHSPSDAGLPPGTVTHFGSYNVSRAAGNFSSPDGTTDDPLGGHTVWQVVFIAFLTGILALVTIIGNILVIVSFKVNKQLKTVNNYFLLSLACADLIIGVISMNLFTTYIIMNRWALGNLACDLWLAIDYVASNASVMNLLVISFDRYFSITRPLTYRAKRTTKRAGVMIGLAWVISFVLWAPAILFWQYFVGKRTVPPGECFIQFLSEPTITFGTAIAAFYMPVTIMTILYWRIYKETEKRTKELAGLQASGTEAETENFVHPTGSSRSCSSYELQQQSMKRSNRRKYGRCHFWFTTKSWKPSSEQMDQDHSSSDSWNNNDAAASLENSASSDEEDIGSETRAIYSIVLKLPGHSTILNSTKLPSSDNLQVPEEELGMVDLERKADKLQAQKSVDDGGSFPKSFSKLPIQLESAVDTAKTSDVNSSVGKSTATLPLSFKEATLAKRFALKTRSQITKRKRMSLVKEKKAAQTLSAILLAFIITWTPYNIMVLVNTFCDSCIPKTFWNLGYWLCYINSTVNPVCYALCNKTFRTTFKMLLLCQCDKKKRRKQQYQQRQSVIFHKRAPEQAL
Substance-K receptor (Homo sapiens), sequence (P21452 whole entry): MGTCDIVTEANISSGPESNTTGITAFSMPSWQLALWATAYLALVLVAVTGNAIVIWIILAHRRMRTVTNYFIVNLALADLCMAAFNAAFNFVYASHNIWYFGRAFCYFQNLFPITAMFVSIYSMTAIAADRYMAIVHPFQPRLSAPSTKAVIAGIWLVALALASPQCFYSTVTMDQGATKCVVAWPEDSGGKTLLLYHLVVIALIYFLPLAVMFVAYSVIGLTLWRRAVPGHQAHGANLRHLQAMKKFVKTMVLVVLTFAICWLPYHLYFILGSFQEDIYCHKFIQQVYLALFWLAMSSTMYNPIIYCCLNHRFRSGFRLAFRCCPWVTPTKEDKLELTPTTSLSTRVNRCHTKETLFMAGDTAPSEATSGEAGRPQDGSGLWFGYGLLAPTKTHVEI

inhibition (Homo sapiens [1]): -1%
inhibition [2]: 14%
inhibition [3]: -4%
inhibition [4]: 44%
inhibition [5]: 52%
inhibition [6]: -5%
inhibition [7]: 1%
inhibition [8]: 21%
inhibition (Bos taurus): -7%
inhibition [9]: 19%
inhibition (Rattus norvegicus [10]): 9%
inhibition [11]: -8%
inhibition [12]: 7%
inhibition [13]: -5%
inhibition [15]: 10%
inhibition [16]: 19%
inhibition [18]: 19%
inhibition [19]: -2%
inhibition (Caspase-1 (Homo sapiens)): 4%
inhibition [20]: 41%
inhibition [21]: -3%
inhibition [22]: 25%
inhibition (Rattus norvegicus [23]): 0%
inhibition [24]: 3%
inhibition (Rattus norvegicus [25]): 3%
inhibition [26]: 9%
inhibition [27]: 3%
inhibition [28]: 14%
inhibition (D(3) dopamine receptor): 5%
inhibition (Cavia porcellus): 32%
inhibition [29]: 20%
inhibition [30]: 0%
inhibition [31]: -2%
inhibition [32]: 5%
Ratio Ki (Homo sapiens [33]): 1350
Structure (SMILES): COc1ccc(CNC(=O)c2cc(-c3cc(Cl)cc(Cl)c3)cnc2-c2cccnc2)cc1OC
Activity (Rattus norvegicus [14]): Active
Activity (Rattus norvegicus [17]): Active
